Assay results taken from ChEMBL document CHEMBL1156074, “Diazo transfer-click reaction route to new, lipophilic teicoplanin and ristocetin aglycon derivatives with high antibacterial and anti-influenza virus activity: an aggregation and receptor binding study” (J Med Chem, 2009).
Values after ≈ are worked out from the molar mass of the structure shown. Active and inactive are the calls of the source.

How the values were obtained:
[1] = system: Staphylococcus epidermidis; assay: Antibacterial activity against Staphylococcus epidermidis after 18 hrs by broth microdilution method; type: functional
Influenza A virus [2] = assay: Antiviral activity against Influenza A virus (A/Puerto Rico/8/34(H1N1)) assessed as inhibition of virus-induced cytopathic effect at highest concentration by cell-based assay; type: functional, organism-based; details: A/Puerto Rico/8/1934(H1N1)
How it was run: (§1)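 Virus-induced cytopathic effect is scored visually in infected cell cultures. EC50 is defined as the compound concentration producing 50% inhibition of the CPE. A compound is recorded as not active when there is no inhibition at the highest concentration tested or at a subtoxic concentration.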

Enterococcus faecalis [3] = assay: Bactericidal activity against vancomycin and teicoplanin-sensitive Enterococcus faecalis ATCC 29212 after overnight incubation; type: functional
[4] = system: Staphylococcus epidermidis; assay: Antibacterial activity against biofilm of Staphylococcus epidermidis ATCC 35984 after 18 hrs by broth microdilution method; type: functional; details: RP62A
[5] = system: Staphylococcus epidermidis; assay: Bactericidal activity against Staphylococcus epidermidis after overnight incubation; type: functional
Influenza B virus [6] = assay: Antiviral activity against Influenza B virus (B/Hong Kong/5/72) assessed as cell viability at subtoxic concentration by cell-based MTS assay; type: functional; details: B/Hong Kong/05/1972
Staphylococcus aureus [7] = assay: Antibacterial activity against methicillin-sensitive Staphylococcus aureus ATCC 29213 after 18 hrs by broth microdilution method; type: functional; details: ATCC 29213, 18 h
Enterococcus faecalis [8] = assay: Antibacterial activity against vancomycin and teicoplanin-sensitive Enterococcus faecalis ATCC 29212 after 18 hrs by broth microdilution method; type: functional; details: ATCC 29212, 18 h
Staphylococcus aureus [9] = assay: Antibacterial activity against methicillin-sensitive Staphylococcus aureus ATCC 33591 after 18 hrs by broth microdilution method; type: functional; details: ATCC 33591, 18 h
Bacillus subtilis [10] = assay: Antibacterial activity against Bacillus subtilis ATCC 6633 after 18 hrs by broth microdilution method; type: functional; details: ATCC 6633, 18 h
Enterococcus faecalis [11] = assay: Bactericidal activity against vancomycin-resistant and teicoplanin-sensitive Enterococcus faecalis ATCC 51299 harboring vanB gene after overnight incubation; type: functional
Staphylococcus aureus [12] = assay: Bactericidal activity against methicillin-sensitive Staphylococcus aureus ATCC 33591 after overnight incubation; type: functional
Influenza A virus [13] = assay: Antiviral activity against Influenza A virus (A/Puerto Rico/8/34(H1N1)) assessed as cell viability at subtoxic concentration by cell-based MTS assay; type: functional, organism-based; details: A/Puerto Rico/8/1934(H1N1)
Staphylococcus aureus [14] = assay: Bactericidal activity against methicillin-sensitive Staphylococcus aureus ATCC 29213 after overnight incubation; type: functional
H3N2 subtype [15] = assay: Antiviral activity against Influenza A virus (A/Hong Kong/7/87(H3N2)) assessed as inhibition of virus-induced cytopathic effect at highest concentration by cell-based assay; type: functional, organism-based; details: A/Hong Kong/7/1987(H3N2); how it was run: as §1
Enterococcus faecalis [16] = assay: Antibacterial activity against vancomycin and teicoplanin-resistant Enterococcus faecalis 15376 harboring vanA gene after 18 hrs by broth microdilution method; type: functional; details: Enterococcus faecalis, 15376, 18 h
Enterococcus faecalis [17] = assay: Antibacterial activity against vancomycin-resistant and teicoplanin-sensitive Enterococcus faecalis ATCC 51299 harboring vanB gene after 18 hrs by broth microdilution method; type: functional; details: ATCC 51299, 18 h
H3N2 subtype [18] = assay: Antiviral activity against Influenza A virus (A/Hong Kong/7/87(H3N2)) assessed as cell viability at subtoxic concentration by cell-based MTS assay; type: functional, organism-based; details: A/Hong Kong/7/1987(H3N2)
Influenza B virus [19] = assay: Antiviral activity against Influenza B virus (B/Hong Kong/5/72) assessed as inhibition of virus-induced cytopathic effect at highest concentration by cell-based assay; type: functional; details: B/Hong Kong/05/1972; how it was run: as §1
Enterococcus faecalis [20] = assay: Bactericidal activity against vancomycin and teicoplanin-resistant Enterococcus faecalis 15376 harboring vanA gene after overnight incubation; type: functional
[21] = system: Staphylococcus epidermidis; assay: Bactericidal activity against biofilm of Staphylococcus epidermidis ATCC 35984 after overnight incubation; type: functional; details: RP62A
Bacillus subtilis [22] = assay: Bactericidal activity against Bacillus subtilis ATCC 6633 after overnight incubation; type: functional

SMILES	MIC [1] [µg/mL]	inhibition (Influenza A virus [2])	MBC (Enterococcus faecalis [3]) [µg/mL]	MIC [4] [µg/mL]	MBC [5] [µg/mL]	inhibition (Influenza B virus [6])	MIC (Staphylococcus aureus [7]) [µg/mL]	MIC (Enterococcus faecalis [8]) [µg/mL]	MIC (Staphylococcus aureus [9]) [µg/mL]	MIC (Bacillus subtilis [10]) [µg/mL]	MBC (Enterococcus faecalis [11]) [µg/mL]	MBC (Staphylococcus aureus [12]) [µg/mL]	inhibition (Influenza A virus [13])	MBC (Staphylococcus aureus [14]) [µg/mL]	inhibition (H3N2 subtype [15])	MIC (Enterococcus faecalis [16]) [µg/mL]	MIC (Enterococcus faecalis [17]) [µg/mL]	inhibition (H3N2 subtype [18])	MBC [21] [µg/mL]	MBC (Bacillus subtilis [22]) [µg/mL]	other results
COC(=O)[C@@H]1NC(=O)[C@H]2NC(=O)[C@H](NC(=O)[C@@H]3NC(=O)[C@H]4NC(=O)[C@@H](Cc5ccc(c(Cl)c5)Oc5cc3cc(c5O)Oc3ccc(cc3Cl)[C@H]2O[C@@H]2O[C@H](CO)[C@@H](O)[C@H](O)[C@H]2NC(C)=O)NC(=O)[C@H](N=[N+]=[N-])c2ccc(O)c(c2)Oc2cc(O)cc4c2)c2ccc(O)c(c2)-c2c(O)cc(O)cc21	4 (≈ 2.77 µM)	inactive	256 (≈ 178 µM)	8 (≈ 5.55 µM)	4 (≈ 2.77 µM)	inactive	4 (≈ 2.77 µM)	16 (≈ 11.1 µM)	4 (≈ 2.77 µM)	8 (≈ 5.55 µM)	256 (≈ 178 µM)	8 (≈ 5.55 µM)	inactive	8 (≈ 5.55 µM)	inactive	16 (≈ 11.1 µM)	16 (≈ 11.1 µM)	inactive	8 (≈ 5.55 µM)	8 (≈ 5.55 µM)	inhibition (Influenza B virus [19]): inactive; MBC (Enterococcus faecalis [20]): 256 µg/mL (≈ 178 µM)
COC(=O)[C@@H]1NC(=O)[C@H]2NC(=O)[C@H](NC(=O)[C@@H]3NC(=O)[C@H]4NC(=O)[C@H](NC(=O)[C@H](n5cc(COc6ccc(-c7ccccc7)cc6)nn5)c5ccc(O)c(c5)Oc5cc4cc(O)c5C)[C@H](O)c4ccc(cc4)Oc4cc3cc(c4O)Oc3ccc(cc3)[C@H]2O)c2ccc(O)c(c2)-c2c(O)cc(O)cc21	> 256	inactive	–	> 256	–	inactive	> 256	> 256	> 256	> 256	–	–	inactive	–	inactive	> 256	> 256	inactive	–	–	inhibition (Influenza B virus [19]): inactive
CC(=O)N[C@H]1[C@H](O[C@@H]2c3ccc(c(Cl)c3)Oc3cc4cc(c3O)Oc3ccc(cc3Cl)C[C@H]3NC(=O)[C@H](N=[N+]=[N-])c5ccc(O)c(c5)Oc5cc(O)cc(c5)[C@H](NC3=O)C(=O)N[C@H]4C(=O)N[C@H]3C(=O)N[C@@H]2C(=O)N[C@@H](C(=O)O)c2cc(O)cc(O)c2-c2cc3ccc2O)O[C@H](CO)[C@@H](O)[C@@H]1O	4 (≈ 2.8 µM)	inactive	32 (≈ 22.4 µM)	16 (≈ 11.2 µM)	4 (≈ 2.8 µM)	inactive	8 (≈ 5.6 µM)	32 (≈ 22.4 µM)	4 (≈ 2.8 µM)	64 (≈ 44.8 µM)	32 (≈ 22.4 µM)	2 (≈ 1.4 µM)	inactive	8 (≈ 5.6 µM)	inactive	> 256	64 (≈ 44.8 µM)	inactive	16 (≈ 11.2 µM)	32 (≈ 22.4 µM)	inhibition (Influenza B virus [19]): inactive
CCCCCCCCCCOCc1cn([C@H]2C(=O)N[C@@H]3Cc4ccc(c(Cl)c4)Oc4cc5cc(c4O)Oc4ccc(cc4Cl)[C@@H](O[C@@H]4O[C@H](CO)[C@@H](O)[C@H](O)[C@H]4NC(C)=O)[C@@H]4NC(=O)[C@H](NC(=O)[C@@H]5NC(=O)[C@@H](NC3=O)c3cc(O)cc(c3)Oc3cc2ccc3O)c2ccc(O)c(c2)-c2c(O)cc(O)cc2[C@H](C(=O)O)NC4=O)nn1	0.5 (≈ 0.308 µM)	inactive	0.25 (≈ 0.154 µM)	0.5 (≈ 0.308 µM)	0.5 (≈ 0.308 µM)	inactive	0.5 (≈ 0.308 µM)	0.5 (≈ 0.308 µM)	0.5 (≈ 0.308 µM)	2 (≈ 1.23 µM)	0.25 (≈ 0.154 µM)	0.25 (≈ 0.154 µM)	inactive	0.25 (≈ 0.154 µM)	inactive	0.5 (≈ 0.308 µM)	0.5 (≈ 0.308 µM)	inactive	0.25 (≈ 0.154 µM)	0.25 (≈ 0.154 µM)	inhibition (Influenza B virus [19]): inactive; MBC (Enterococcus faecalis [20]): 0.25 µg/mL (≈ 0.154 µM)
COC(=O)[C@H]1NC(=O)[C@H]2NC(=O)[C@H](NC(=O)[C@@H]3NC(=O)[C@H]4NC(=O)[C@H](NC(=O)[C@H](N=[N+]=[N-])c5ccc(O)c(c5)Oc5cc4cc(O)c5C)[C@H](O)c4ccc(cc4)Oc4cc3cc(c4O)Oc3ccc(cc3)[C@H]2O)c2ccc(O)c(c2)-c2c(O)cc(O)cc21	16 (≈ 13.3 µM)	–	8 (≈ 6.67 µM)	16 (≈ 13.3 µM)	16 (≈ 13.3 µM)	–	2 (≈ 1.67 µM)	16 (≈ 13.3 µM)	2 (≈ 1.67 µM)	4 (≈ 3.33 µM)	64 (≈ 53.3 µM)	1 (≈ 0.833 µM)	–	2 (≈ 1.67 µM)	–	> 256	128 (≈ 107 µM)	–	8 (≈ 6.67 µM)	1 (≈ 0.833 µM)	–
CN[C@H](CC(C)C)C(=O)N[C@H]1C(=O)N[C@@H](CC(N)=O)C(=O)N[C@H]2C(=O)N[C@H]3C(=O)N[C@H](C(=O)N[C@H](C(=O)O)c4cc(O)cc(O)c4-c4cc3ccc4O)[C@H](O)c3ccc(c(Cl)c3)Oc3cc2cc(c3O[C@@H]2O[C@H](CO)[C@@H](O)[C@H](O)[C@H]2O[C@H]2C[C@](C)(N)[C@H](O)[C@H](C)O2)Oc2ccc(cc2Cl)[C@H]1O [VANCOMYCIN]	–	–	16 (≈ 11 µM)	–	4 (≈ 2.76 µM)	–	–	–	–	1 (≈ 0.69 µM)	16 (≈ 11 µM)	4 (≈ 2.76 µM)	–	4 (≈ 2.76 µM)	–	> 256	16 (≈ 11 µM)	–	4 (≈ 2.76 µM)	4 (≈ 2.76 µM)	–
COC(=O)[C@@H]1NC(=O)[C@H]2NC(=O)[C@H](NC(=O)[C@@H]3NC(=O)[C@H]4NC(=O)[C@@H](Cc5ccc(c(Cl)c5)Oc5cc3cc(c5O)Oc3ccc(cc3Cl)[C@H]2O)NC(=O)[C@H](N=[N+]=[N-])c2ccc(O)c(c2)Oc2cc(O)cc4c2)c2ccc(O)c(c2)-c2c(O)cc(O)cc21 [METHYL ESTER OF AZIDO TEICOPLANIN AGLYCON]	64 (≈ 51.7 µM)	inactive	256 (≈ 207 µM)	64 (≈ 51.7 µM)	256 (≈ 207 µM)	inactive	64 (≈ 51.7 µM)	128 (≈ 103 µM)	64 (≈ 51.7 µM)	2 (≈ 1.61 µM)	256 (≈ 207 µM)	256 (≈ 207 µM)	inactive	256 (≈ 207 µM)	inactive	128 (≈ 103 µM)	128 (≈ 103 µM)	inactive	256 (≈ 207 µM)	4 (≈ 3.23 µM)	inhibition (Influenza B virus [19]): inactive; MBC (Enterococcus faecalis [20]): 256 µg/mL (≈ 207 µM)
CCCCCCCCCCOCc1cn([C@H]2C(=O)N[C@@H]3Cc4ccc(c(Cl)c4)Oc4cc5cc(c4O)Oc4ccc(cc4Cl)[C@@H](O)[C@@H]4NC(=O)[C@H](NC(=O)[C@@H]5NC(=O)[C@@H](NC3=O)c3cc(O)cc(c3)Oc3cc2ccc3O)c2ccc(O)c(c2)-c2c(O)cc(O)cc2[C@H](C(=O)OC)NC4=O)nn1	16 (≈ 11.1 µM)	inactive	128 (≈ 89.2 µM)	256 (≈ 178 µM)	64 (≈ 44.6 µM)	inactive	128 (≈ 89.2 µM)	32 (≈ 22.3 µM)	64 (≈ 44.6 µM)	0.5 (≈ 0.348 µM)	256 (≈ 178 µM)	256 (≈ 178 µM)	inactive	256 (≈ 178 µM)	inactive	128 (≈ 89.2 µM)	64 (≈ 44.6 µM)	inactive	256 (≈ 178 µM)	0.5 (≈ 0.348 µM)	inhibition (Influenza B virus [19]): inactive; MBC (Enterococcus faecalis [20]): 256 µg/mL (≈ 178 µM)
CC(=O)N[C@H]1[C@H](O[C@@H]2c3ccc(c(Cl)c3)Oc3cc4cc(c3O)Oc3ccc(cc3Cl)C[C@H]3NC(=O)[C@H](n5cc(COc6ccc(-c7ccccc7)cc6)nn5)c5ccc(O)c(c5)Oc5cc(O)cc(c5)[C@H](NC3=O)C(=O)N[C@H]4C(=O)N[C@H]3C(=O)N[C@@H]2C(=O)N[C@@H](C(=O)O)c2cc(O)cc(O)c2-c2cc3ccc2O)O[C@H](CO)[C@@H](O)[C@@H]1O	0.5 (≈ 0.306 µM)	–	0.25 (≈ 0.153 µM)	0.5 (≈ 0.306 µM)	–	–	0.5 (≈ 0.306 µM)	0.5 (≈ 0.306 µM)	0.5 (≈ 0.306 µM)	0.5 (≈ 0.306 µM)	0.25 (≈ 0.153 µM)	0.25 (≈ 0.153 µM)	–	0.25 (≈ 0.153 µM)	–	0.5 (≈ 0.306 µM)	0.5 (≈ 0.306 µM)	–	–	0.25 (≈ 0.153 µM)	MBC (Enterococcus faecalis [20]): 0.25 µg/mL (≈ 0.153 µM)
